The text below walks through data of ChEMBL document CHEMBL3745639, “Structure-activity relationships for lipoprotein lipase agonists that lower plasma triglycerides in vivo” (Eur J Med Chem, 2015).

The source made the active and inactive calls. How the calls were made is not given here.

A short description of series [1]: Kinetic aqueous solubility of the compound in PBS at pH 1.2 after 2 hrs by LC-Ms analysis. The class given is physicochemical. To be noted: read-out: Kinetic_solubility. In outline:
(§1)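 Kinetic solubility from a 10 mM DMSO stock diluted 1:100 (1% DMSO, maximum detectable 0.1 mM) into PBS pH 7.4 or HCl-adjusted PBS at about pH 1.2. Incubated at 37 °C for 2 h in sealed glass vials, centrifuged at 10000 x g, 37 °C, 20 min, then LC-MS/MS.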

Series [2] has as its target T1, Lipoprotein lipase (Bos taurus) (UniProt P11151).
T1 sequence (whole entry): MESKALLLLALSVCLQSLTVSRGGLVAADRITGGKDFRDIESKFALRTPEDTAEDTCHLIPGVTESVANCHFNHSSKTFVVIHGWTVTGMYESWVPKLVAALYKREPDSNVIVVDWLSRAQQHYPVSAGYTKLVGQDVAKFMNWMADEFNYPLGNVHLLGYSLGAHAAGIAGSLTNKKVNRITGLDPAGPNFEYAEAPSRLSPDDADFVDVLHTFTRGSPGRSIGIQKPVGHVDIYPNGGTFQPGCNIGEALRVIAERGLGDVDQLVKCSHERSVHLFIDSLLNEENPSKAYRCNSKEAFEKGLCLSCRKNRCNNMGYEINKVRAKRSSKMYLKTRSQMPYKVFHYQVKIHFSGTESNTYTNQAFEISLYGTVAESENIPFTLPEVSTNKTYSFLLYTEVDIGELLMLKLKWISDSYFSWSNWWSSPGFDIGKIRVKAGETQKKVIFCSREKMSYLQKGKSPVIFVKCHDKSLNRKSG
Put plainly: Induction of bovine LPL stabilization using intralipid as substrate at 12.5 uM preincubated for 10 mins with human recombinant ANGPTL4 followed by substrate addition measured after 45 mins relative to control. In outline:
(§2)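 Compound in DMSO in buffer (50 mM potassium phosphate pH 7.4, 0.15 M NaCl, 0.01% Triton X-100), with human ANGPTL4 N-terminal fragment (aa 26-184, 75 nM final) and bovine LPL (15 nM final). Preincubated 10 min at 25 °C with shaking. Stopped after 45 min with 2.5% Triton X-100, and NEFA measured enzymatically. Activity normalised between DMSO+LPL+ANGPTL4 (0%) and DMSO+LPL (100%).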

The nature of series [3]: Intrinsic clearance in human hepatocytes assessed per 10^6 cells at 1 uM after 10 to 60 mins by LC-MS/MS analysis in presence of NADPH. The class given is ADME, cell-based, Hepatocyte. As to conditions: read-out: CLH. The essentials: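 Freshly isolated human hepatocytes (0.5 x 10⁶ cells/ml) in Williams medium E with compound at 1 μM. Reaction started by adding cells. Sampled at 0, 10, 30 and 60 min in duplicate, quenched with acetonitrile containing warfarin, then LC-MS/MS.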

Series [4] has as its target T2, Peroxisome proliferator-activated receptor gamma (Homo sapiens, UniProt P37231).
T2 sequence (P37231 whole entry): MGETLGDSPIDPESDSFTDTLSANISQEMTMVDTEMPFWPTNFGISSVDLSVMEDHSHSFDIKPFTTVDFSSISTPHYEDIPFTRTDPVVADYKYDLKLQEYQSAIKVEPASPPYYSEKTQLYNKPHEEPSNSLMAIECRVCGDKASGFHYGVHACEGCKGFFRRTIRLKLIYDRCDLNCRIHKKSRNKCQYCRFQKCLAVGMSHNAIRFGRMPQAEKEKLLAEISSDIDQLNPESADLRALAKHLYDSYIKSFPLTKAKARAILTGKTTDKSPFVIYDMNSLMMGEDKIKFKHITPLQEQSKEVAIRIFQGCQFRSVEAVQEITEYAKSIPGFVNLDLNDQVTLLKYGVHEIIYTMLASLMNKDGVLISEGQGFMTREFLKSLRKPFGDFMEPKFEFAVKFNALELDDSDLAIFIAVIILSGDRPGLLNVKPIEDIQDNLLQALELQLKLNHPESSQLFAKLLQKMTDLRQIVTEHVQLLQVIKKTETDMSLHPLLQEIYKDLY
Briefly: Agonist activity at PPARgamma (unknown origin). The essentials:
(§3)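 Single agonist-mode profiling at ten concentrations against FXR, PPARα, PPARγ and RXRα, run as an outside screening service.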

The nature of series [5]: Apparent permeability across apical to basolateral side in human Caco2 cells at 10 uM after 15 to 60 mins. The class given is ADME, cell-based. To be noted: Caco-2. The essentials: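 Caco-2 monolayers washed with pre-warmed HBSS, then donor solution applied. Transport run with apical pH 6.5 and basolateral pH 7.4. Monolayer integrity checked by TEER and by mannitol permeability. Papp derived from transport rates.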
For orientation: Caco-2 cells form a polarised layer with tight junctions and transporters.

The next series deals with T3, Bile acid receptor (Homo sapiens, UniProt Q96RI1).
T3 sequence (Q96RI1 whole entry): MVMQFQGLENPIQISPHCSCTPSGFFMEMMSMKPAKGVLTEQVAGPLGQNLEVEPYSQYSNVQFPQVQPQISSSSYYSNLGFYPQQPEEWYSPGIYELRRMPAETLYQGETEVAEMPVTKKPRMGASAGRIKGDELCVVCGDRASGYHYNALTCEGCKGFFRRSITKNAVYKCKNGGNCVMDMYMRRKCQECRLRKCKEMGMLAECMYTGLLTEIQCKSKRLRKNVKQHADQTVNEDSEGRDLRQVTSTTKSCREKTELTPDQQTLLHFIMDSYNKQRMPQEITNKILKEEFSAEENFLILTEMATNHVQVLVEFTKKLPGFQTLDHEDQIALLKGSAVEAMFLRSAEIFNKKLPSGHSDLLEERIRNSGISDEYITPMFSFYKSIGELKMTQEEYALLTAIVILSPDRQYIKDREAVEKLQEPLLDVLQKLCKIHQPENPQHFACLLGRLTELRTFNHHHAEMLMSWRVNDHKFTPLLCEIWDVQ
Briefly: Agonist activity at FXR (unknown origin). The essentials:
as §3

A short description of series [6]: Kinetic aqueous solubility of the compound in PBS at pH 7.4 after 2 hrs by LC-MS/MS analysis. In kind it is physicochemical. To be noted: read-out: Kinetic_solubility. The essentials:
as §1

In series [7] the target is T4, Retinoic acid receptor RXR-alpha (Homo sapiens, UniProt P19793).
T4 sequence (P19793 whole entry): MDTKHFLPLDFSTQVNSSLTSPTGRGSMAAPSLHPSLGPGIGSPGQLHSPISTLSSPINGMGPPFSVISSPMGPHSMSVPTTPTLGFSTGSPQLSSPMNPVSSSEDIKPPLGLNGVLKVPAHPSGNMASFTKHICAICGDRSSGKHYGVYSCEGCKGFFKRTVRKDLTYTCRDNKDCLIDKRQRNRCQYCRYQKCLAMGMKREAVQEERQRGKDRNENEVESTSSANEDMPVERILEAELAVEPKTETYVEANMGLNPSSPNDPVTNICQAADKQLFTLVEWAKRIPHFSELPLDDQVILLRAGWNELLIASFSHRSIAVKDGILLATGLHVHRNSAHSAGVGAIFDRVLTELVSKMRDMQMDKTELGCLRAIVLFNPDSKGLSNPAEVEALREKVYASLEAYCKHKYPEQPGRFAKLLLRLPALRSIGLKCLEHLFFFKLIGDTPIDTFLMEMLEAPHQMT
Put plainly: Agonist activity at RXRalpha (unknown origin). The essentials: as §3

In series [8] the target is T1, Lipoprotein lipase (Bos taurus). Briefly: Induction of bovine LPL stabilization using intralipid as substrate at 3.12 uM preincubated for 10 mins with human recombinant ANGPTL4 followed by substrate addition measured after 45 mins relative to control. The essentials:
as §2

As a reminder, the EC50 is the concentration at which the effect is half-maximal. High values mean a need for much substance, low ones an effect from little substance. For orientation: Papp A→B means the apparent permeability from the apical to the basolateral side of a cell layer. As to `Cc1ccc(NC(=O)c2cc(-n3cc4ccc(C(=O)O)cc4n3)ccc2N2CCCCC2)cc1`, the solubility kinetic at 2 h in series [1] and in series [6] was below 2 µM throughout. Besides, the Activity in series [2] turned out to be 75.6%. Further, in series [3], the hepatocyte CLint at 1 µM came out at 12 µL/min/1e6 cells. For the same compound, the EC50 (in series [4]; on Bile acid receptor; in [7]) was above 100 µM throughout. Further, the apparent permeability from apical to basolateral (Papp A→B) at 10 µM in series [5] was 23 ×10⁻⁶ cm/s. Further, the result in series [8] was inactive.
